Laboratory results from ChEMBL document CHEMBL1129379, “Heterocyclic ureas: inhibitors of acyl-CoA:cholesterol O-acyltransferase as hypocholesterolemic agents” (J Med Chem, 1996).

What was measured:
[1] = biological target: O-acyltransferase (Oryctolagus cuniculus, UniProt G1SFD9); test: Acyl coenzyme A:cholesterol acyltransferase 1 inhibition in vitro measured in rabbit intestinal microsomes; parameters: species or system Intestine
[2] = test system: Canis familiaris; test: Percent change in plasma cholesterol in dog at 3 mg/kg; type: functional, Canis lupus familiaris
Summary of the method: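 Cholesterol-fed female Beagle dogs given bulk drug in capsules before meals, daily for 1 week, at 3 mg/kg po. Plasma total cholesterol compared before and after treatment as percent change; paired two-tailed t-test, n = 6.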

[3] = test system: Rattus norvegicus; test: Percent change in plasma TC in the chronic C-fed rat model of pre-established hypercholesterolemia. Dose at 10 mg/kg; type: functional
Summary of the method: (§1)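 Chronic rat model of pre-established hypercholesterolemia: 1 week on high-cholesterol diet, then compound dosed orally once daily for 1 week. Plasma total cholesterol, HDL-C and non-HDL-C expressed as percent change versus control; p < 0.05 flagged.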

[4] = biological target: T1, Sterol O-acyltransferase 1 (Rattus norvegicus) (UniProt O70536); test: Percent change in plasma TC in the chronic C-fed rat model of pre-established hypercholesterolemia. Dose at 30 mg/kg; type: functional, organism-based; parameters: dose 30 mg/kg; summary of the method: as §1
T1 sequence (whole entry): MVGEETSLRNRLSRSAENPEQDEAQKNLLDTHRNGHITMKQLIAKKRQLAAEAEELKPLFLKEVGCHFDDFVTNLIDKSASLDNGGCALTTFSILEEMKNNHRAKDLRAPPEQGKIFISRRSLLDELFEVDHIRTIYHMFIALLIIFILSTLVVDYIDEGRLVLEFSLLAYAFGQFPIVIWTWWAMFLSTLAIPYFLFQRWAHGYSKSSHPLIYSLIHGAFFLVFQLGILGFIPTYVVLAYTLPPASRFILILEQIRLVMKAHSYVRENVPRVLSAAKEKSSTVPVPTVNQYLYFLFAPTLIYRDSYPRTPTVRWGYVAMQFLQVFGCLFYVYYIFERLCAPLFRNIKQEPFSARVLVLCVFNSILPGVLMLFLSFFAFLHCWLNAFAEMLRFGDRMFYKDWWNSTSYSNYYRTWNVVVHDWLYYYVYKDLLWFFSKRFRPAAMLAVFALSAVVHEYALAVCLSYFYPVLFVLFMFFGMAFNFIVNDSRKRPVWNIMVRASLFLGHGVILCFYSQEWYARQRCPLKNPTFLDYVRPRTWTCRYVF

[5] = test system: Rattus norvegicus; test: Percent change in plasma TC in the chronic C-fed rat model of pre-established hypercholesterolemia. Dose at 3 mg/kg; type: functional; summary of the method: as §1
[6] = biological target: T1, Sterol O-acyltransferase 1 (Rattus norvegicus); test: Percent change in plasma total cholesterol in an acute cholesterol-fed rat model of hypercholesterolemia, dose at 3 mg/kg; type: functional, organism-based; parameters: dose 3 mg/kg
[7] = biological target: T1, Sterol O-acyltransferase 1 (Rattus norvegicus); test: Percent change in plasma total cholesterol in an acute cholesterol-fed rat model of hypercholesterolemia, dose at 30 mg/kg; type: functional, organism-based; parameters: dose 30 mg/kg
[8] = test system: Rattus norvegicus; test: Percent change in HDL-CDose at 10 mg/kg; type: functional; summary of the method: as §1
[9] = test system: Rattus norvegicus; test: Percent change in HDL-CDose at 30 mg/kg; type: functional; summary of the method: as §1
[10] = test system: Rattus norvegicus; test: Percent change in HDL-CDose at 3 mg/kg; type: functional; summary of the method: as §1
[11] = test system: Rattus norvegicus; test: Percent change in non-HDL-C Dose at 10 mg/kg; type: functional; summary of the method: as §1
[12] = test system: Rattus norvegicus; test: Percent change in non-HDL-C Dose at 30 mg/kg; type: functional; summary of the method: as §1
[13] = test system: Rattus norvegicus; test: Percent change in non-HDL-C Dose at 3 mg/kg; type: functional; summary of the method: as §1

In the case of `CCCCCCCCCCCCCCN1NN=C(NC(=O)Nc2c(C(C)C)cccc2C(C)C)N1`, the IC50 [1] is reported as 12 nM, the Delta plasma cholesterol [2] is reported as -22% and the “Delta TC” value [3] is reported as -53%. For the same compound, the Delta TC [4] was -61%, the “Delta TC” value [5] was -43% and the Delta TC [6] was -56%. The Delta TC [7] was -65%, the “Delta HDL-C” value [8] was 87% and the “Delta HDL-C” value [9] was 93%. The “Delta HDL-C” value [10] was 47%, the Non-HDL-C [11] was -61% and the Non-HDL-C [12] was -68%. It also gave a Non-HDL-C [13] of -48%.
